Reference: ChEMBL document CHEMBL1146916, “Studies towards the conception of new selective PPARbeta/delta ligands” (Bioorg Med Chem Lett, 2006)
The source made the active and inactive calls. The calls are words filed in the database; no cut-off is given here.

What was measured:
[1] = biological target: T1, Peroxisome proliferator-activated receptor delta (Homo sapiens) (UniProt Q03181); experiment: (§1) Activity at PPARbeta/delta by luciferase reporter gene transactivation assay in COS7 cells; type: functional, cell-based; conditions: COS-7
T1 sequence (whole entry): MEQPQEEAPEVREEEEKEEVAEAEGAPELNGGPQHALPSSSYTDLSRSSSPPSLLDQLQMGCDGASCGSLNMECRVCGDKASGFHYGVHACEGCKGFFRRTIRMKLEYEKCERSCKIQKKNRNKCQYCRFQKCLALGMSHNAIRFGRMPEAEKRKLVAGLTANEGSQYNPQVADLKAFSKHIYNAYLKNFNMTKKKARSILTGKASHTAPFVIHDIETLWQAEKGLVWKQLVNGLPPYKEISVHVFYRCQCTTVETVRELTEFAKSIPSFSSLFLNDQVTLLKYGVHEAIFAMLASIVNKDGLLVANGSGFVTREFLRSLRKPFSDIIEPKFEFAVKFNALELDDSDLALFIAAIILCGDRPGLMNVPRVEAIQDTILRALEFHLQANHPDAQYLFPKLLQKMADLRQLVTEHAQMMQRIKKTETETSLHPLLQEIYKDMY

[2] = biological target: T2, Peroxisome proliferator-activated receptor alpha (Homo sapiens) (UniProt Q07869); experiment: (§2) Activity at PPARalpha by luciferase reporter gene transactivation assay in COS7 cells; type: functional, cell-based; conditions: COS-7
T2 sequence (whole entry): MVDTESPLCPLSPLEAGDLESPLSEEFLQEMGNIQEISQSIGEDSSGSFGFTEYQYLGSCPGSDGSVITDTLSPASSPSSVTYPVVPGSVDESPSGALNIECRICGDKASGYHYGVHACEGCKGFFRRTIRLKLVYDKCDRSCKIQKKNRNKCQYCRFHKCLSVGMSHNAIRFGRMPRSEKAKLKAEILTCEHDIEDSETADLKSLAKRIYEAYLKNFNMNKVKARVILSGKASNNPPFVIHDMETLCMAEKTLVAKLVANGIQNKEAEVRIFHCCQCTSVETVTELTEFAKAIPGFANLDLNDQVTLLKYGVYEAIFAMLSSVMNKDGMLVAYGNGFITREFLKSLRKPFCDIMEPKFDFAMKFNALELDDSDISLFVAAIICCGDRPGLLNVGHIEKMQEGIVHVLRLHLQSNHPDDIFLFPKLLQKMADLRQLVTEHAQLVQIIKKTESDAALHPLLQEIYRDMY

[3] = biological target: T3, Peroxisome proliferator-activated receptor delta (Homo sapiens, UniProt Q03181); experiment: as §1; type: functional, cell-based, COS-7
T3 sequence (Q03181 whole entry): T1 sequence (whole entry)

[4] = biological target: T2, Peroxisome proliferator-activated receptor alpha (Homo sapiens); experiment: Activity at PPARalpha by luciferase reporter gene transactivation assay in COS7 cells relative to WY-14643 at 10 uM; type: functional, cell-based; conditions: COS-7
Procedure, shortened: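 Cos-7 cells were transiently transfected, using PEI in OptiMEM for 3 h at 37 °C, with the pG5-TK-pGL3 luciferase reporter, pGAL4hPPARa (Gal4 DBD–human PPARα LBD) and pCMV-β-galactosidase. Cells were reseeded in 96-well plates and treated for 16 h in DMEM with 0.2% FCS at 10 µM–10 nM. Luciferase was normalized to β-galactosidase, and maximal activity was expressed versus the WY14.643 positive control. Experiments were run at least three times.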

[5] = biological target: T4, Peroxisome proliferator-activated receptor gamma (Homo sapiens, UniProt P37231); experiment: Activity at PPARgamma by luciferase reporter gene transactivation assay in COS7 cells; type: functional, cell-based, COS-7
T4 sequence (P37231 whole entry): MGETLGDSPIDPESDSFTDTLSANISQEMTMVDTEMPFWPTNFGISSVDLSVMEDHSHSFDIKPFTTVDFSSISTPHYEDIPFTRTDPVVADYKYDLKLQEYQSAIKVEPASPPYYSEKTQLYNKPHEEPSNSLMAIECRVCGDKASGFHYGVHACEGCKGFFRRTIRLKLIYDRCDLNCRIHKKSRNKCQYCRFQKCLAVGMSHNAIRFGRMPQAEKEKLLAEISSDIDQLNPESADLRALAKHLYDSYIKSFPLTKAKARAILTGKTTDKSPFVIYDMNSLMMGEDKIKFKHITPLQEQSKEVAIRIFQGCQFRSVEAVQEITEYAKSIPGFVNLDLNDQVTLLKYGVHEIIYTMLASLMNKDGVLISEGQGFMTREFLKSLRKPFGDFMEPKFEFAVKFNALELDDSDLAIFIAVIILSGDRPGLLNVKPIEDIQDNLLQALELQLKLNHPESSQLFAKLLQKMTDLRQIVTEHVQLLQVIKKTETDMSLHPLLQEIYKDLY

[6] = biological target: T5, Peroxisome proliferator-activated receptor alpha (Homo sapiens, UniProt Q07869); experiment: as §2; type: functional, cell-based, COS-7
T5 sequence (Q07869 whole entry): T2 sequence (whole entry)

Homo sapiens = organism: Homo sapiens; experiment: Selectivity for human PPARdelta over human PPARalpha
Procedure, shortened: (§3)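 The selectivity ratio is taken from EC50 values measured in Cos-7 cells transiently transfected with the pG5-TK-pGL3 luciferase reporter plus Gal4 DBD–human PPARβ/δ, PPARα or PPARγ LBD chimeras and β-galactosidase control. Cells were treated for 16 h in 0.2% FCS DMEM at 10 µM–10 nM. EC50s were fitted from β-gal-normalized luciferase and are means of three experiments.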

[7] = biological target: PPAR delta/gamma (Homo sapiens) (UniProt P37231+Q03181); experiment: Selectivity for human PPARdelta over human PPARgamma; type: protein assay; procedure, shortened: as §3

Structure (SMILES)	Activity [1]	Activity [2]	EC50 [3] [nM]	Activity [4] [%]	EC50 [5] [nM]	EC50 [6] [nM]	Selectivity ratio [7]	Selectivity ratio (Homo sapiens)
COC(=O)COc1ccc(OCCCOc2cccc(O)c2)cc1	inactive	inactive						
CCCc1ccccc1OCCCOc1ccc(OCC(=O)OC)cc1		inactive	1050					
CCCc1cc(C(F)(F)F)ncc1OCCCOc1ccc(OCC(=O)O)c(C)c1			15	136	1580	1330		> 100
CC(=O)c1ccc(OCCCOc2ccc(OCC(=O)O)cc2)cc1O		inactive	10000					
CCCc1c(OCCCOc2ccc(OCC(=O)OC)cc2)ccc(C(C)=O)c1O			457	32	288	1070		
CCCc1c(OCCCOc2ccc(OCC(=O)OC)cc2)cnc(C(C)=O)c1O			82	64	757	8390		
CCCc1cc(C(F)(F)F)ccc1OCCCOc1ccc(OCC(=O)OC)cc1			98	49	1190	1400		
CCCc1cc(C(F)(F)F)ccc1OCCCOc1ccc(OCC(=O)O)c(C)c1			7	40	153	103		

Now from value to compound, other results behind:

Activity [1]	Activity [2]	EC50 [3] [nM]	Activity [4] [%]	EC50 [5] [nM]	EC50 [6] [nM]	Selectivity ratio [7]	Structure (SMILES)	Selectivity ratio (Homo sapiens)
		16	85	1260	1010		CCCc1cc(C(F)(F)F)ccc1OCCCOc1ccc(OCC(=O)OC)c(C)c1	
		125		1820	977	15	CCCc1c(OCCCOc2ccc(OCC(=O)O)cc2)ccc(C(C)=O)c1O	8
inactive	inactive						CC(=O)c1ccc(OCCCOc2ccc(OCC(=O)O)cc2)cc1	
			452				Cc1cc(SCc2sc(-c3ccc(C(F)(F)F)cc3)nc2C)ccc1OCC(=O)O	
